Laboratory results taken from ChEMBL document CHEMBL1153903, “Tethered thiazolidinone dimers as inhibitors of the bacterial type III secretion system” (Bioorg Med Chem Lett, 2009).

Assay: Inhibition of T3SS-dependent SipA secretion in Salmonella Typhimurium
Design: species or system Salmonella enterica subsp. enterica serovar Typhimurium
Summary of the method: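 Salmonella typhimurium type III secretion read out as secretion of the substrate SipA into culture supernatants. Supernatant proteins TCA-precipitated, resolved by SDS-PAGE and Western blotted with anti-SipA antibody; IC50 derived from the reduction in secreted SipA.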

Point of comparison: `COc1cc(/C=C2\S/C(=N\c3ccccc3)N(CCNC(=O)C3CCCN3C(=O)CN3C(=O)/C(=C/c4cc(OC)c(O)c(OC)c4)S/C3=N\c3ccccc3)C2=O)cc(OC)c1O` (configuration not stated), IC50 55 µM. Against it:
- COc1cc(/C=C2\S/C(=N\c3ccccc3)N(CCCNC(=O)[C@H](CCCNC(=N)N)NC(=O)CN3C(=O)/C(=C/c4cc(OC)c(O)c(OC)c4)S/C3=N\c3ccccc3)C2=O)cc(OC)c1O — within 1.5-fold, 48 µM
- COc1cc(/C=C2\S/C(=N\c3ccccc3)N(CC(=O)Nc3ccccc3NC(=O)CN3C(=O)/C(=C/c4cc(OC)c(O)c(OC)c4)S/C3=N\c3ccccc3)C2=O)cc(OC)c1O — 2.5-fold lower, 22 µM
- COc1cc(/C=C2\S/C(=N\c3ccccc3)N(CCCCCCNC(=O)CCCN3C(=O)/C(=C/c4cc(OC)c(O)c(OC)c4)S/C3=N\c3ccccc3)C2=O)cc(OC)c1O — 3.2-fold lower, 17 µM
- COc1cc(/C=C2\S/C(=N\c3ccccc3)N(CCCNC(=O)CN3C(=O)/C(=C/c4cc(OC)c(O)c(OC)c4)S/C3=N\c3ccccc3)C2=O)cc(OC)c1O — within 1.5-fold, 48 µM
- COc1cc(/C=C2\S/C(=N\c3ccccc3)N(CCCCNC(=N)NCCN3C(=O)/C(=C/c4cc(OC)c(O)c(OC)c4)S/C3=N\c3ccccc3)C2=O)cc(OC)c1O — within 1.5-fold, 47 µM
- COc1cc(/C=C2\S/C(=N\c3ccccc3)N(CCCCCCNCCN3C(=O)/C(=C/c4cc(OC)c(O)c(OC)c4)S/C3=N\c3ccccc3)C2=O)cc(OC)c1O — within 1.5-fold, 65 µM
- COc1cc(/C=C2\S/C(=N\c3ccccc3)N(CCCNC(=O)[C@H](Cc3ccc(-c4ccccc4)cc3)NC(=O)[C@H](CCCN)N3C(=O)/C(=C/c4cc(OC)c(O)c(OC)c4)S/C3=N\c3ccccc3)C2=O)cc(OC)c1O — within 1.5-fold, 49 µM
- COc1cc(/C=C2\S/C(=N\c3ccccc3)N(c3ccccc3)C2=O)cc(OC)c1O — 1.5-fold higher, 83 µM
- COc1cc(/C=C2\S/C(=N\c3ccccc3)N(CCN3CCN(CCN4C(=O)/C(=C/c5cc(OC)c(O)c(OC)c5)S/C4=N\c4ccccc4)CC3)C2=O)cc(OC)c1O — within 1.5-fold, 44 µM
- COc1cc(/C=C2\S/C(=N\c3ccccc3)N(CCCCCCNC(=O)CN3C(=O)/C(=C/c4cc(OC)c(O)c(OC)c4)S/C3=N\c3ccccc3)C2=O)cc(OC)c1O — 11-fold lower, 5 µM
- COc1cc(/C=C2\S/C(=N\c3ccccc3)N(CC(=O)Nc3cccc(NC(=O)CN4C(=O)/C(=C/c5cc(OC)c(O)c(OC)c5)S/C4=N\c4ccccc4)c3)C2=O)cc(OC)c1O — within 1.5-fold, 80 µM
